Tests used:
Format in all cases: functional
Rattus norvegicus [1] = assay: Inhibition of passive cutaneous anaphylaxis in male Sprague-Dawley rats following 1 mg/kg p.o. administration; Not significant.; settings: route oral
Method in brief: (§1)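 IgE antiserum raised in male Sprague-Dawley rats (ca. 200 g) by immunization with Ascaris suum extract (2 then 0.2 mg protein), bled 2 weeks after the second dose. Recipients got 0.05 mL diluted antiserum intracutaneously on the back. Blued area (product of two diameters) was read at 30 min.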

Rattus norvegicus [2] = assay: Antiallergic activity against passive cutaneous anaphylaxis (PCA) in male Sprague-Dawley rats after 3.0 mg/kg oral administration; method in brief: as §1
Rattus norvegicus [3] = assay: Inhibition of passive cutaneous anaphylaxis in male Sprague-Dawley rats following 0.3 mg/kg p.o. administration; Not significant.; settings: route oral; method in brief: as §1
Rattus norvegicus [4] = assay: Antiallergic activity against passive cutaneous anaphylaxis (PCA) in male Sprague-Dawley rats after 3.0 mg/kg oral administration;not statistically significant; method in brief: as §1
Rattus norvegicus [5] = assay: Antiallergic activity against passive cutaneous anaphylaxis (PCA) in male Sprague-Dawley rats after 1.0 mg/kg oral administration; method in brief: as §1
Rattus norvegicus [6] = assay: Antiallergic activity against passive cutaneous anaphylaxis (PCA) in male Sprague-Dawley rats after 0.3 mg/kg oral administration; method in brief: as §1
Rattus norvegicus [7] = assay: Antiallergic activity against passive cutaneous anaphylaxis (PCA) in male Sprague-Dawley rats after 0.3 mg/kg oral administration;p<0.1; method in brief: as §1
Rattus norvegicus [8] = assay: Inhibition of passive cutaneous anaphylaxis in male Sprague-Dawley rats following 10 mg/kg p.o. administration.; settings: route oral; method in brief: as §1
Rattus norvegicus [9] = assay: Antiallergic activity against passive cutaneous anaphylaxis (PCA) in male Sprague-Dawley rats after 10.0 mg/kg oral administration;not statistically significant; method in brief: as §1

CCCCc1ccc(-c2cc(CC)cc(C(=O)Nc3nn[nH]n3)n2)cc1
inhibition in vivo at 1 mg/kg (Rattus norvegicus [1]): 20%
inhibition in vivo at 3 mg/kg (Rattus norvegicus [2]): 70%

CNc1ccc(-c2cccc(C(=O)Nc3nn[nH]n3)n2)cc1
inhibition in vivo at 1 mg/kg (Rattus norvegicus [1]): 71%
inhibition in vivo at 0.3 mg/kg (Rattus norvegicus [3]): 29%
inhibition in vivo at 3 mg/kg (Rattus norvegicus [4]): 83%

CCc1ccc(-c2cc(OC)cc(C(=O)Nc3nn[nH]n3)n2)cc1
inhibition in vivo at 1 mg/kg (Rattus norvegicus [5]): 43%
inhibition in vivo at 0.3 mg/kg (Rattus norvegicus [6]): 23%

COc1ccc(-c2cc(Cl)cc(C(=O)Nc3nn[nH]n3)n2)cc1
inhibition in vivo at 1 mg/kg (Rattus norvegicus [5]): 43%
inhibition in vivo at 0.3 mg/kg (Rattus norvegicus [6]): 40%
inhibition in vivo at 3 mg/kg (Rattus norvegicus [2]): 100%

CNc1ccc(-c2cc(C)cc(C(=O)Nc3nn[nH]n3)n2)cc1
inhibition in vivo at 1 mg/kg (Rattus norvegicus [5]): 89%
inhibition in vivo at 0.3 mg/kg (Rattus norvegicus [3]): 36%

COc1cc(C(=O)Nc2nn[nH]n2)nc(-c2ccccc2OC)c1
inhibition in vivo at 1 mg/kg (Rattus norvegicus [1]): 41%
inhibition in vivo at 3 mg/kg (Rattus norvegicus [2]): 68%
inhibition in vivo at 0.3 mg/kg (Rattus norvegicus [7]): 35%

Cc1ccc(-c2cc(CC(C)C)cc(C(=O)Nc3nn[nH]n3)n2)cc1
inhibition in vivo at 1 mg/kg (Rattus norvegicus [1]): 9%
inhibition in vivo at 3 mg/kg (Rattus norvegicus [2]): 52%

CC(C)c1ccc(-c2cc(Cl)cc(C(=O)Nc3nn[nH]n3)n2)cc1
inhibition in vivo at 1 mg/kg (Rattus norvegicus [1]): 14%
inhibition in vivo at 10 mg/kg (Rattus norvegicus [8]): 90%
inhibition in vivo at 3 mg/kg (Rattus norvegicus [2]): 68%

COc1ccc(-c2cccc(C(=O)Nc3nn[nH]n3)n2)cc1
inhibition in vivo at 1 mg/kg (Rattus norvegicus [1]): 12%
inhibition in vivo at 0.3 mg/kg (Rattus norvegicus [3]): 4%
inhibition in vivo at 3 mg/kg (Rattus norvegicus [2]): 36%

CC(C)c1cc(C(=O)Nc2nn[nH]n2)nc(-c2ccc(N)cc2)c1
inhibition in vivo at 1 mg/kg (Rattus norvegicus [1]): 29%
inhibition in vivo at 0.3 mg/kg (Rattus norvegicus [3]): 22%
inhibition in vivo at 3 mg/kg (Rattus norvegicus [4]): 43%

CCCCc1ccc(-c2cc(CC(C)C)cc(C(=O)Nc3nn[nH]n3)n2)cc1
inhibition in vivo at 3 mg/kg (Rattus norvegicus [4]): 3%
inhibition in vivo at 10 mg/kg (Rattus norvegicus [9]): 13%

CCCCc1ccc(-c2cc(Cl)cc(C(=O)Nc3nn[nH]n3)n2)cc1
inhibition in vivo at 1 mg/kg (Rattus norvegicus [5]): 0%
inhibition in vivo at 3 mg/kg (Rattus norvegicus [2]): 83%

Cc1cccc(-c2cc(C)cc(C(=O)Nc3nn[nH]n3)n2)c1
inhibition in vivo at 1 mg/kg (Rattus norvegicus [5]): 51%
inhibition in vivo at 3 mg/kg (Rattus norvegicus [2]): 61%

CCc1ccc(-c2cccc(C(=O)Nc3nn[nH]n3)n2)cc1
inhibition in vivo at 1 mg/kg (Rattus norvegicus [1]): 39%
inhibition in vivo at 0.3 mg/kg (Rattus norvegicus [7]): 14%

CCN(CC)c1ccc(-c2cc(C)cc(C(=O)Nc3nn[nH]n3)n2)cc1
inhibition in vivo at 0.3 mg/kg (Rattus norvegicus [3]): 19%

COc1cc(C(=O)Nc2nn[nH]n2)nc(-c2cc(OC)c(OC)c(OC)c2)c1
inhibition in vivo at 3 mg/kg (Rattus norvegicus [2]): 0%
inhibition in vivo at 10 mg/kg (Rattus norvegicus [9]): 25%

CCCc1cc(C(=O)Nc2nn[nH]n2)nc(-c2ccc(C)cc2)c1
inhibition in vivo at 10 mg/kg (Rattus norvegicus [8]): 84%
inhibition in vivo at 3 mg/kg (Rattus norvegicus [2]): 50%

COc1cc(C(=O)Nc2nn[nH]n2)nc(-c2ccc(N(C)C)cc2)c1
inhibition in vivo at 1 mg/kg (Rattus norvegicus [5]): 64%
inhibition in vivo at 0.3 mg/kg (Rattus norvegicus [6]): 29%
inhibition in vivo at 3 mg/kg (Rattus norvegicus [2]): 100%

CCc1cc(C(=O)Nc2nn[nH]n2)nc(-c2ccc(C)cc2)c1
inhibition in vivo at 0.3 mg/kg (Rattus norvegicus [3]): 33%

COc1ccc(-c2cc(Cl)cc(C(=O)Nc3nn[nH]n3)n2)cc1OC
inhibition in vivo at 1 mg/kg (Rattus norvegicus [1]): 15%
inhibition in vivo at 3 mg/kg (Rattus norvegicus [4]): 30%

CCCCc1cc(C(=O)Nc2nn[nH]n2)nc(-c2ccc(N)cc2)c1
inhibition in vivo at 1 mg/kg (Rattus norvegicus [5]): 81%
inhibition in vivo at 0.3 mg/kg (Rattus norvegicus [6]): 41%

COc1ccc(-c2cc(OC)cc(C(=O)Nc3nn[nH]n3)n2)cc1
inhibition in vivo at 1 mg/kg (Rattus norvegicus [1]): 25%
inhibition in vivo at 3 mg/kg (Rattus norvegicus [2]): 60%

COc1cc(C(=O)Nc2nn[nH]n2)nc(-c2ccc(Cl)cc2)c1
inhibition in vivo at 1 mg/kg (Rattus norvegicus [5]): 0%
inhibition in vivo at 10 mg/kg (Rattus norvegicus [8]): 55%
inhibition in vivo at 3 mg/kg (Rattus norvegicus [4]): 12%

CC(=O)Nc1ccc(-c2cc(C)cc(C(=O)Nc3nn[nH]n3)n2)cc1
inhibition in vivo at 3 mg/kg (Rattus norvegicus [4]): 32%

CCCCc1cc(C(=O)Nc2nn[nH]n2)nc(-c2ccc(CC)cc2)c1
inhibition in vivo at 1 mg/kg (Rattus norvegicus [1]): 19%
inhibition in vivo at 3 mg/kg (Rattus norvegicus [4]): 25%

CCCCc1cc(C(=O)Nc2nn[nH]n2)nc(-c2ccccc2)c1
inhibition in vivo at 1 mg/kg (Rattus norvegicus [5]): 56%
inhibition in vivo at 10 mg/kg (Rattus norvegicus [8]): 100%
inhibition in vivo at 3 mg/kg (Rattus norvegicus [2]): 71%

COc1cc(C(=O)Nc2nn[nH]n2)nc(-c2ccccc2)c1
inhibition in vivo at 1 mg/kg (Rattus norvegicus [5]): 62%
inhibition in vivo at 10 mg/kg (Rattus norvegicus [8]): 100%
inhibition in vivo at 3 mg/kg (Rattus norvegicus [2]): 97%

CNc1ccc(-c2cc(OC)cc(C(=O)Nc3nn[nH]n3)n2)cc1
inhibition in vivo at 1 mg/kg (Rattus norvegicus [1]): 35%
inhibition in vivo at 3 mg/kg (Rattus norvegicus [2]): 79%

CCOc1cc(C(=O)Nc2nn[nH]n2)nc(-c2ccc(C)cc2)c1
inhibition in vivo at 1 mg/kg (Rattus norvegicus [5]): 65%
inhibition in vivo at 0.3 mg/kg (Rattus norvegicus [3]): 26%

COc1cc(C(=O)Nc2nn[nH]n2)nc(-c2cccc(Cl)c2)c1
inhibition in vivo at 10 mg/kg (Rattus norvegicus [8]): 64%
inhibition in vivo at 3 mg/kg (Rattus norvegicus [2]): 34%

CCCCc1ccc(-c2cc(OC)cc(C(=O)Nc3nn[nH]n3)n2)cc1
inhibition in vivo at 1 mg/kg (Rattus norvegicus [1]): 29%
inhibition in vivo at 10 mg/kg (Rattus norvegicus [8]): 92%
inhibition in vivo at 3 mg/kg (Rattus norvegicus [2]): 61%

COc1cccc(-c2cc(C)cc(C(=O)Nc3nn[nH]n3)n2)c1
inhibition in vivo at 1 mg/kg (Rattus norvegicus [1]): 25%
inhibition in vivo at 3 mg/kg (Rattus norvegicus [2]): 65%

COc1cc(C(=O)Nc2nn[nH]n2)nc(-c2ccccc2Cl)c1
inhibition in vivo at 10 mg/kg (Rattus norvegicus [9]): 17%

From ChEMBL document CHEMBL1122378, “Antiallergic agents. 2. N-(1H-tetrazol-5-yl)-6-phenyl-2-pyridinecarboxamides” (1983)
